Tb MetRS inh = T. brucei MetRS inhibitors, primary screen, biochemical, luminescence. methionyl-tRNA synthetase (Trypanosoma brucei brucei). purified T. brucei MetRS, ATP depletion, Kinase-Glo luminescence. inhibition, % at 11.9 µM. 0.4% of 360,000 active. AID 624268, 2012;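 active means inhibition above a per-plate cutoff of the control wells' mean inhibition plus 3 SD, cut at about 5.5% in these data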;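 further: 0% = DMSO wells median and 100% = median of wells with control inhibitor compound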
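Material – parasite MetRS enzyme · Medium – HEPES-MgCl2-KCl buffer plus DTT, spermine, BSA, pyrophosphatase · Reagent – ATP, methionine and E. coli bulk tRNA substrates · Times – 15 min enzyme-compound preincubation, 2 h reaction, 10 min detection, 25 °C · Measured by – luminescence of leftover ATP · Evaluation – percent inhibition relative to median high and low control wells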
HGIII-sPLA2 inh = human group III sPLA2 inhibitors, primary screen, biochemical, QFRET, BODIPY PC-A2 liposome substrate. Group 3 secretory phospholipase A2 (Homo sapiens), Q9NZ20. inhibition, % at 12.2 µM. AID 743126, 2013. 0.56% of 370,000 active. QFRET BODIPY PC-A2 liposome hydrolysis, fluorescence;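 active means inhibition above mean plus 3 SD of compounds lying within the high and low control bounds, cut at about 19% in these data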;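 further: 0% = median of test compound wells and 100% = no enzyme DMSO wells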
PLCg1 inh = PLC-gamma1 enzyme inhibitors, primary screen, biochemical, fluorescence, purified enzyme; 1-phosphatidylinositol 4,5-bisphosphate phosphodiesterase gamma-1 (Homo sapiens), P19174; fluorogenic substrate; inhibition, % at 12.2 µM; 0.84% of 370,000 active; in the data active means inhibition above about 9.5%
PLC-beta3 inh = human PLC-beta3 inhibitors, primary screen, biochemical, fluorescence; 1-phosphatidylinositol 4,5-bisphosphate phosphodiesterase beta-3 (Homo sapiens), Q01970; Purified PLC-beta3, fluorogenic substrate; inhibition, % at 12.2 µM; 0.18% of 370,000 active;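 further: 0% = median of compound wells on plate and 100% = full blocker control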
Target sequence (Q01970 whole entry, looked up): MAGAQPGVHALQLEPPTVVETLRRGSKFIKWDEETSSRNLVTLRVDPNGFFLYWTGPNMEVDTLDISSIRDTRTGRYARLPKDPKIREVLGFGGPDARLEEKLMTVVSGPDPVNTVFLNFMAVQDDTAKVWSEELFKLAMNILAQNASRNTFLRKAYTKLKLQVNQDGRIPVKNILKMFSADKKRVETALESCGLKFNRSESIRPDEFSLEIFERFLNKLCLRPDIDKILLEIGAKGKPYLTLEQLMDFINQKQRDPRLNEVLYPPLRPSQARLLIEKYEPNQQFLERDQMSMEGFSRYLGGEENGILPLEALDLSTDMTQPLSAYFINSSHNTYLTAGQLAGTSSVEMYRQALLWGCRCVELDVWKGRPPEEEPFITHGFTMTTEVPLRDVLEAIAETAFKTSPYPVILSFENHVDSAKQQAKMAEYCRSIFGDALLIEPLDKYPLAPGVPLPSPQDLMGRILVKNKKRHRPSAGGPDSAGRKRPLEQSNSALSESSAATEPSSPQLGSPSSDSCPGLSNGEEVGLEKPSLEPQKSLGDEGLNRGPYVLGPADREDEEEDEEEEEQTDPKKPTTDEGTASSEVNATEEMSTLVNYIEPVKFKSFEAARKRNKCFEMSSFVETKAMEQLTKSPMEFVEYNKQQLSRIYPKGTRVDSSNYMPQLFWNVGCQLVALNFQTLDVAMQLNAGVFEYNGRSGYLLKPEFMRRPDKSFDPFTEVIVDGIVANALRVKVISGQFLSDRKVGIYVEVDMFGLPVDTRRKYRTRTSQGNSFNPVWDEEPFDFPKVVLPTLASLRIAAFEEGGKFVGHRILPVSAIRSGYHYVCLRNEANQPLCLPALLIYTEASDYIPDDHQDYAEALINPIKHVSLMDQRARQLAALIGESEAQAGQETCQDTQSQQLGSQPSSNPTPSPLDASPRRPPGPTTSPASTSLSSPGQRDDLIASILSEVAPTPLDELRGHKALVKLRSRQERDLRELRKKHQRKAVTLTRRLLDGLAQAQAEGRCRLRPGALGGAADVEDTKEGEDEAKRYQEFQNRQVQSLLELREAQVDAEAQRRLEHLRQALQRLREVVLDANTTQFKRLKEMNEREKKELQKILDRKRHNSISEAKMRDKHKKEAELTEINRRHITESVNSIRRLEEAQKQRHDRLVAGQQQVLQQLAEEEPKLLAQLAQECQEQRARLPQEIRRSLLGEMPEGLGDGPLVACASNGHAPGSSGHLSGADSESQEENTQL
PLCg1 ctr = PLC-gamma1 enzyme inhibitors, counter-screen for PLC-beta3 inhibitor project, biochemical, fluorescence. shares compounds with PLCg1 inh. purified PLC-gamma1, fluorogenic substrate. inhibition, % at 12.3 µM. 3.1% of 3,300 active. AID 743258, 2014; in the data active means inhibition above about 9.5%
PLCb3 confirm = PLC-beta3 inhibitor confirmation, biochemical, fluorescence, purified enzyme. shares compounds with PLCg1 inh. inhibition, % at 12.3 µM. 1% of 3,300 active. AID 743261, 2014. fluorogenic substrate fluorescence
Numbers without * were called inactive; · = no result given. Rows were chosen to be rich in hits. Some 1.9% of all compounds tested hit in one or more screens of this group. Unless noted, no stated cut-off is given here; in the data, active means inhibition above about 11%; inactive means the rest.

SMILES | Tb MetRS inh | HGIII-sPLA2 inh | PLCg1 inh | PLC-beta3 inh | PLCg1 ctr | PLCb3 confirm
CN(C)[C@H]1CCN(c2cccc3c2S(=O)(=O)N(C2CC2)CCCO3)C1 | · | -3 | 0 | -1 | · | ·
CCCCNc1c(-c2cccc(-c3cc(C(C)=O)cs3)c2)nc2ccc(C)cn12 | 0 | -2 | 9.7* | 2 | -5 | -11
CCCCN(CCCC)CC(O)COc1ccccc1C(=O)Nc1ccccc1 (stereo not given) | -1 | -6 | 7 | 11* | 0 | 0
O=C(Nc1ccc(NC(=O)c2cccs2)cc1)c1ccco1 | -1 | -2 | -2 | 3 | · | ·
Cc1ccc(S(=O)(=O)N=C2SCCCS2)cc1 | 1 | -3 | 9.9* | 3 | -3 | 1
Cc1ccc(NC(=O)Cn2sc3nc(C)cc(C)c3c2=O)c(Cl)c1 | -1 | 11 | 13* | -1 | -6 | -2
COC(=O)c1ccccc1NC(=O)CN(c1ccc(OC)cc1)S(C)(=O)=O | 0 | -16 | 4 | 14* | -4 | -1
COc1ccc(N(CC(=O)Nc2cc(Cl)ccc2C)S(=O)(=O)c2c(C)n[nH]c2C)cc1 | 0 | 3 | 13* | -3 | 3 | 4
CC(O)c1nc2ccccc2n1CC(=O)N1CCN(c2ccccc2)CC1 (stereo not given) | -1 | 14 | 11* | 4 | -6 | -3
O=C(NCc1ccccc1)c1onc(CSc2ccc(F)c(F)c2)c1C(=O)NCc1ccccc1 | 0 | -2 | 2 | 11* | 1 | -1
Cc1cc(C)c2c(=O)n(CC(=O)Nc3ccc(Cl)cc3)sc2n1 | 0 | -4 | 1 | -5 | · | ·
CC(C)(C)c1ccc(OC(=O)c2ccc3nsnc3c2)cc1 | 0 | 4 | 0 | -1 | · | ·
CC1=[N+]([O-])C(C)(C)CC(C)(C)c2ccccc21 | -1 | 2 | 3 | 12* | -5 | -5
CN1CCCCC(NC(=O)c2cccs2)C1=O (stereo not given) | · | 4 | -1 | 2 | · | ·
COc1ccc(-c2cccc(NS(=O)(=O)c3cccc([N+](=O)[O-])c3)c2)nn1 | 0 | -17 | -2 | -2 | · | ·
Cc1cccc(NC(=O)C2CCCN2S(=O)(=O)c2cccc3cccnc23)c1C (stereo not given) | · | -1 | 0 | 1 | · | ·
COC(=O)[C@]12C[C@H](CC(=O)NCc3cccc4ccccc34)C(=O)N(Cc3ccccc3)C1=C[C@H](C1CCCC1)O[C@@H]2C | · | -18 | 1 | 0 | · | ·
COc1cc(S(=O)(=O)N2CCN(Cc3ccc4c(c3)OCO4)CC2)c(C)cc1C | 0 | 1 | 5 | 0 | · | ·
Clc1cc(Cl)c2nc(N3CCCCC3)sc2c1 | 0 | 1 | 9.9* | 6 | -1 | -7
Cc1ccc(C(=O)NC2CCCC2)s1 | 0 | 5 | 10* | 0 | -3 | -2
COC(=O)[C@]12C[C@H](CC(=O)NCCCN3CCCC3=O)C(=O)N(Cc3cccc4ccccc34)C1=C[C@H](C(C)C)O[C@@H]2C1CC1 | · | -1 | 1 | 2 | · | ·
CCCCCCCCNS(=O)(=O)CC1NCc2cc(F)ccc21 (stereo not given) | · | -4 | -9 | -10 | · | ·
COCCCNC(=O)CN1C(=O)C2CCCCN2C(=O)c2ccccc21 (stereo not given) | · | 15 | -1 | -4 | · | ·
Nc1[nH]c(C(=O)c2ccccc2)c(-c2ccccc2[N+](=O)[O-])c1C(=O)NCCc1c[nH]c2ccccc12 | · | -34 | -7 | -9 | · | ·
N#Cc1cc([N+](=O)[O-])cnc1Nc1ccccc1 | 0 | -6 | 10* | 12* | -2 | 0
CC(C)C[C@H](NC(C)(C)C(=O)NC1CCCCC1)C(=O)NCC(c1ccccc1)c1ccccc1 | · | 3 | 1 | 4 | · | ·
CCOC(=O)Cn1cc(CN2C(C(=O)OC)CN(CCO)CCS2(=O)=O)nn1 (stereo not given) | · | 5 | 1 | 1 | · | ·
COc1cc(N)c(Cl)cc1C(=O)NC1CCN(CCCOc2ccc(F)cc2)CC1OC (stereo not given) | · | -10 | 11* | 4 | -4 | -1
O=C(NC1CCN(C(=O)NC2CCCCC2)CC1)c1ccco1 | 0 | 0 | 6 | 5 | · | ·

Screening data (PubChem)
